Reference: ChEMBL document CHEMBL1138529, “Efficacy, pharmacokinetics, and metabolism of tetrahydroquinoline inhibitors of Plasmodium falciparum protein farnesyltransferase” (Antimicrob Agents Chemother, 2007)
Activity calls are given as the source filed them.

Columns and labels:
[1] = target: C-C chemokine receptor type 1 (Homo sapiens) (UniProt P32246); experiment: Inhibition of CCR1 receptor at 10 uM
Procedure, shortened: (§1)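 Radioligand displacement screen by a contractor across 50 receptors, ion channels and transporters, test compound at 10 μM; decrease in specific ligand binding expressed as percentage, with >50% decrease taken as significant.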

[2] = tested on: Rattus norvegicus; experiment: Toxicity in Plasmodium berghei NK65 infected Sprague-Dawley rat assessed as effect on renal function at 50 mg/kg, perorally administered every 12 hrs for 3 days; format: organism-based; design: dose 50 mg/kg, route oral; conditions: in vivo, po, in the assay text read “every 8 hrs” for “every 12 hrs”
Procedure, shortened: (§2)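 Female Sprague-Dawley rats, 10-12 weeks, n = 3 per schedule. Dosed 50 mg/kg by oral gavage every 8 h or every 12 h for 72 h. At the end of dosing, blood was sent to a clinical laboratory for complete blood counts, white cell differentials, electrolytes, glucose, renal function, liver enzymes and cholesterol.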

[3] = target: Beta-1 adrenergic receptor (Homo sapiens) (UniProt P08588); experiment: Inhibition of beta-1 adrenergic receptor at 10 uM
Procedure, shortened: (§3)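 Radioligand displacement at a contract lab across a panel of 50 receptors, ion channels and transporters, single test concentration 10 μM; loss of specific ligand binding reported as percent, with >50% decrease counted as significant.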

[4] = AUC in Sprague-Dawley rat at 50 mg/kg, po; format: ADME, organism-based; design: dose 50 mg/kg, route oral; conditions: plasma
Procedure, shortened: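 Three female BALB/c mice (lines for mice, 8–10 weeks) or three female Sprague-Dawley rats (10–12 weeks) per group; 50 mg/kg oral gavage in 3% EtOH-7% Tween 80-90% normal saline. Plasma sampled at set times (tail bleed in mice, saphenous vein in rats), extracted with acetonitrile plus internal standard, quantified by LC/MS; AUC as mean of three animals.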

[5] = target: 5-hydroxytryptamine receptor 5A (Homo sapiens) (UniProt P47898); experiment: Inhibition of 5HT5A receptor at 10 uM; procedure, shortened: as §1
[6] = tested on: Plasmodium falciparum; experiment: Antiplasmodial activity against chloroquine-resistant Plasmodium falciparum K1 by [3H]hypoxanthine uptake; format: functional; conditions: read-out: ED50 (the source's name)
Procedure, shortened: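 Asynchronous cultures at 0.5% parasitemia and 0.5% hematocrit in RPMI 1640 with 20% heat-inactivated human A+ plasma, exposed to serially diluted inhibitor (top final 5 μM, from DMSO stock) under 5% CO2/5% O2/90% N2 at 37°C for 48 h. [3H]hypoxanthine was then added for 24 h and harvested counts were background-subtracted against DMSO-only controls. ED50 came from linear regression, as the mean of duplicates.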

[7] = tested on: Salmonella typhimurium; experiment: Toxicity against Salmonella enterica serovar Typhimurium TA100; format: organism-based, Salmonella enterica subsp. enterica serovar Typhimurium; conditions: in vivo
Procedure, shortened: (§4)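 Ames fluctuation test in S. Typhimurium TA98 (frameshift) and TA100 (base substitution), with and without rat liver S9. Tested at 5, 10, 50 and 100 μM plus higher concentrations, 48 wells each, in histidine-free liquid medium for 96 h. Growth read spectrophotometrically by pH-indicator color change. Bacterial cytotoxicity assayed in parallel at the same concentrations.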

[8] = Inhibition of alpha1 adrenergic receptor at 10 uM
Procedure, shortened: (§5)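 Radioligand displacement screen at a 10 μM test concentration, run by a contract lab across a panel of 50 receptors, pharmacologically active ion channels and transporters. The read-out is the decrease in specific radiolabeled ligand binding, expressed as a percentage. A decrease above 50% was considered significant.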

[9] = target: B2 bradykinin receptor (Homo sapiens) (UniProt P30411); experiment: Inhibition of bradykinin B2 receptor at 10 uM; procedure, shortened: as §3
[10] = target: Alpha-2A adrenergic receptor (Homo sapiens) (UniProt P08913); experiment: Inhibition of alpha2 adrenergic receptor at 10 uM; procedure, shortened: as §3
[11] = Cmax in BALB/c mouse at 50 mg/kg, po; format: ADME, organism-based; design: dose 50 mg/kg, route oral; conditions: in vivo
Procedure, shortened: (§6)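 50 mg/kg by oral gavage in 3% EtOH-7% Tween 80-90% normal saline to groups of three females (BALB/c mice, 8–10 weeks, tail bleed; Sprague-Dawley rats, 10–12 weeks, saphenous vein). Plasma extracted with acetonitrile/internal standard, LC/MS; means of three animals. Oral elimination half-life depends on absorption rate as well as elimination.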

[12] = AUC in Sprague-Dawley rat at 2 mg/kg, iv; format: ADME, organism-based; design: dose 2 mg/kg, route intravenous; conditions: plasma
Procedure, shortened: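 Three female Sprague-Dawley rats per group (10–12 weeks), jugular-vein catheterized; 2 mg/kg in 3% EtOH-7% Tween 80-90% normal saline given through the catheter. Plasma drawn from the catheter at set times, acetonitrile extraction with internal standard, LC/MS quantification.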

[13] = target: D(2) dopamine receptor (Homo sapiens) (UniProt P14416); experiment: Inhibition of dopamine D2S receptor at 10 uM; procedure, shortened: as §3
[14] = Permeability from apical to basolateral side in human Caco-2 cells; format: ADME, cell-based; conditions: read-out: permeability
[15] = target: Melatonin receptor type 1A (Homo sapiens) (UniProt P48039); experiment: Inhibition of melatonin MT1 receptor at 10 uM; procedure, shortened: as §3
[16] = tested on: Rattus norvegicus; experiment: Toxicity in Plasmodium berghei NK65 infected Sprague-Dawley rat assessed as effect on electrolyte levels at 50 mg/kg, perorally administered every 8 hrs for 3 days; format: organism-based; design: dose 50 mg/kg, route oral; conditions: in vivo, po; procedure, shortened: as §2
[17] = target: 5-hydroxytryptamine receptor 7 (Homo sapiens) (UniProt P34969); experiment: Inhibition of 5HT7 receptor at 10 uM; procedure, shortened: as §1
[18] = target: Muscarinic acetylcholine receptor M1 (Homo sapiens) (UniProt P11229); experiment: Inhibition of muscarinic M1 receptor at 10 uM; procedure, shortened: as §3
[19] = target: Adenosine A2A receptor (Homo sapiens) (UniProt P29274); experiment: Inhibition of adenosine A2A receptor at 10 uM
[20] = target: Muscarinic acetylcholine receptor M2 (Homo sapiens) (UniProt P08172); experiment: Inhibition of muscarinic M2 receptor at 10 uM; procedure, shortened: as §3
[21] = tested on: Salmonella typhimurium; experiment: Toxicity against Salmonella enterica serovar Typhimurium TA98; format: organism-based, Salmonella enterica subsp. enterica serovar Typhimurium; conditions: in vivo; procedure, shortened: as §4
[22] = Cmax in Sprague-Dawley rat at 50 mg/kg, po; format: ADME, organism-based; design: dose 50 mg/kg, route oral; conditions: in vivo; procedure, shortened: as §6
[23] = tested on: Rattus norvegicus; experiment: Toxicity in Sprague-Dawley rat at 50 mg/kg, po; format: organism-based; design: dose 50 mg/kg, route oral; conditions: in vivo
Procedure, shortened: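 Female Sprague-Dawley rats, 10-12 weeks, three per group. 50 mg/kg oral gavage in 3% EtOH-7% Tween 80-90% normal saline. Saphenous vein plasma sampled over time, and animals observed for adverse reactions.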

[24] = target: 5-hydroxytryptamine receptor 3A (Homo sapiens) (UniProt P46098); experiment: Inhibition of 5HT3 receptor at 10 uM; procedure, shortened: as §1
[25] = target: Histamine H2 receptor (Homo sapiens) (UniProt P25021); experiment: Inhibition of histamine H2 receptor at 10 uM; procedure, shortened: as §3
[26] = tested on: Rattus norvegicus; experiment: Toxicity in Plasmodium berghei NK65 infected Sprague-Dawley rat assessed as effect on cholesterol levels at 50 mg/kg, perorally administered every 12 hrs for 3 days; format: organism-based; design: dose 50 mg/kg, route oral; conditions: in vivo, po, in the assay text read “every 8 hrs” for “every 12 hrs”; procedure, shortened: as §2
[27] = tested on: Rattus norvegicus; experiment: Toxicity in Plasmodium berghei NK65 infected Sprague-Dawley rat assessed as effect on blood counts at 50 mg/kg, perorally administered every 12 hrs for 3 days; format: organism-based; design: dose 50 mg/kg, route oral; conditions: in vivo, po; procedure, shortened: as §2
[28] = Inhibition of L-type calcium channel at verapamil site at 10 uM; procedure, shortened: as §5
[29] = Inhibition of […] GABA receptor at 10 uM; procedure, shortened: as §5
[30] = target: Neuromedin-K receptor (Homo sapiens) (UniProt P29371); experiment: Inhibition of NK3 receptor at 10 uM; procedure, shortened: as §1
[31] = tested on: Rattus norvegicus; experiment: Toxicity in Plasmodium berghei NK65 infected Sprague-Dawley rat assessed as effect on cholesterol levels at 50 mg/kg, perorally administered every 8 hrs for 3 days; format: organism-based; design: dose 50 mg/kg, route oral; conditions: in vivo, po; procedure, shortened: as §2

Chain of Adenosine A2A receptor (Homo sapiens) (P29274 whole entry, looked up): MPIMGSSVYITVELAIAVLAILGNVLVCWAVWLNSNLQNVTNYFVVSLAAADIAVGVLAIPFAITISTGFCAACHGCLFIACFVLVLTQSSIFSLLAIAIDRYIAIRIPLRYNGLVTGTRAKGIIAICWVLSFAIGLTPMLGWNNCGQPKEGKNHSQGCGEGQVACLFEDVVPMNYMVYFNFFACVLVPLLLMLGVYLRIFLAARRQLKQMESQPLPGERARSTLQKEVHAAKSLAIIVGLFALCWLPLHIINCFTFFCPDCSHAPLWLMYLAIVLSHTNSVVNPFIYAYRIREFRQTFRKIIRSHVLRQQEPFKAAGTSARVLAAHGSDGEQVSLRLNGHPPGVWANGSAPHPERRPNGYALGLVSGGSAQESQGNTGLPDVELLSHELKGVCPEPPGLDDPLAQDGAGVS
Chain of Muscarinic acetylcholine receptor M1 (Homo sapiens) (P11229 whole entry): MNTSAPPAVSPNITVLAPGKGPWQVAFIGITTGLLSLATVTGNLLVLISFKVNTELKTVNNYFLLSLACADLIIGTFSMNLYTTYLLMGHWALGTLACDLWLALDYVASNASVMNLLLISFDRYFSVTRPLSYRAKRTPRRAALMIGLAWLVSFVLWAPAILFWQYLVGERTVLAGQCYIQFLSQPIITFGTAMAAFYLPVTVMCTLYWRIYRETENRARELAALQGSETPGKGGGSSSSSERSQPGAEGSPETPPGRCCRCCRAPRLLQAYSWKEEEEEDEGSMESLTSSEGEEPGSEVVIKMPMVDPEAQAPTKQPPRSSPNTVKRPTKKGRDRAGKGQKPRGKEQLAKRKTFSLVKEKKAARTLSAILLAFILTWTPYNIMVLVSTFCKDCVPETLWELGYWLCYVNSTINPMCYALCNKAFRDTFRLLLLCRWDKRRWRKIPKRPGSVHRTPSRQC
Chain of B2 bradykinin receptor (Homo sapiens) (P30411 whole entry): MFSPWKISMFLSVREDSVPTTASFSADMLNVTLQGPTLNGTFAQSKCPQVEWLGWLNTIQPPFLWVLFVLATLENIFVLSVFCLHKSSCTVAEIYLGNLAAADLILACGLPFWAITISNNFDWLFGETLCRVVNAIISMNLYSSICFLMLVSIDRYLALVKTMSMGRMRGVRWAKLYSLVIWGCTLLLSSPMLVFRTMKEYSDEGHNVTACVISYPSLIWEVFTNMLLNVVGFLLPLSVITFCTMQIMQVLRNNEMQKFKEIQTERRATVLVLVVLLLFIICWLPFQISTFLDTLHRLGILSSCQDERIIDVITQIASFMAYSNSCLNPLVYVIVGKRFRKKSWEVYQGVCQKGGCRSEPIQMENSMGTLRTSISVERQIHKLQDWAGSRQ
Chain of 5-hydroxytryptamine receptor 3A (Homo sapiens) (P46098 whole entry): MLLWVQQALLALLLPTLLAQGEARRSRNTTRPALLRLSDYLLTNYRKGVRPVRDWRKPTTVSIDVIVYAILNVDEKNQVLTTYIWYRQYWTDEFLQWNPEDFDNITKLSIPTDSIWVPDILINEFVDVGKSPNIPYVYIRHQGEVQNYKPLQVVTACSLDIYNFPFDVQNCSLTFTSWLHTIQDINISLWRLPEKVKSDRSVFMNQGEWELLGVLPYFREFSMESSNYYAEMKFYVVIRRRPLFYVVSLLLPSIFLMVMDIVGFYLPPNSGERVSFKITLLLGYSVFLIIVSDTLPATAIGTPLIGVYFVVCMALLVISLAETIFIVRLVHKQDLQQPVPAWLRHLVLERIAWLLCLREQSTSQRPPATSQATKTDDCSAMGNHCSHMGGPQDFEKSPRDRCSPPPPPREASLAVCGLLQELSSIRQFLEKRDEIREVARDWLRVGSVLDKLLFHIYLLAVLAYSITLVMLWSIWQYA
Chain of Neuromedin-K receptor (Homo sapiens) (P29371 whole entry): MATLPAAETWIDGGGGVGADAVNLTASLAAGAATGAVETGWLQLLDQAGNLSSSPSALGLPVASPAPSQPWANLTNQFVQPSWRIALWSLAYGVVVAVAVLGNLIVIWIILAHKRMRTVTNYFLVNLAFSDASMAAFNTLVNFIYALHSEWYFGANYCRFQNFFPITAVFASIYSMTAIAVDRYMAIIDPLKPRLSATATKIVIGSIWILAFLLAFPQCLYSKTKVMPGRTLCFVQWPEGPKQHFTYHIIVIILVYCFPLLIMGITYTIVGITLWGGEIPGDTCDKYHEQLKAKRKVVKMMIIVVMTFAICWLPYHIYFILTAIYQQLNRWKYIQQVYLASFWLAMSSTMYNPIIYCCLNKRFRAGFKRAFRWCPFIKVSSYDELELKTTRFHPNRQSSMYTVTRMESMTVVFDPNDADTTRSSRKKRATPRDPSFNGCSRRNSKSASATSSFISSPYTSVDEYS
Chain of C-C chemokine receptor type 1 (Homo sapiens) (P32246 whole entry): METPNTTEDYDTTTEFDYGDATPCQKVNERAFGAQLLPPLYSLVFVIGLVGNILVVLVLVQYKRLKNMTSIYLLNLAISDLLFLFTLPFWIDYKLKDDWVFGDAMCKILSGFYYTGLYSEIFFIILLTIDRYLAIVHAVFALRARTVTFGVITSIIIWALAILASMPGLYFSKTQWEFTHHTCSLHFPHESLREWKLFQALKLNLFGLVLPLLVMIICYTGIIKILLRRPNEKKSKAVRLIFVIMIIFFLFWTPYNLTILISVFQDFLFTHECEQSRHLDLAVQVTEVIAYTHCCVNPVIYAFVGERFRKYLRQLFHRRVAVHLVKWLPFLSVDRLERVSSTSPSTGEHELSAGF
Chain of Beta-1 adrenergic receptor (Homo sapiens) (P08588 whole entry, looked up): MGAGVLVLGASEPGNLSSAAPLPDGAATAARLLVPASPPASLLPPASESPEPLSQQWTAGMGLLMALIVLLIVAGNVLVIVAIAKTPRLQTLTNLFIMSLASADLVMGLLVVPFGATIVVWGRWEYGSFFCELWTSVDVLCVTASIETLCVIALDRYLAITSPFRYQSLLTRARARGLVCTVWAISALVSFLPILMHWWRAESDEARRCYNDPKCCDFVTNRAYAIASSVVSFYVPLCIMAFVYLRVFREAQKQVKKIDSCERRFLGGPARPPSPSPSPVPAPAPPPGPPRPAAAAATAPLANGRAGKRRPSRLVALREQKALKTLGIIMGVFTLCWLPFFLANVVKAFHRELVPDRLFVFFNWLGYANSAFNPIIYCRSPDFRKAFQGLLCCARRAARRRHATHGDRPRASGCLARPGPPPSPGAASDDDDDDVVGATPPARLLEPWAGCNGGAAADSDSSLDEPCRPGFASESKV
Chain of 5-hydroxytryptamine receptor 5A (Homo sapiens) (P47898 whole entry): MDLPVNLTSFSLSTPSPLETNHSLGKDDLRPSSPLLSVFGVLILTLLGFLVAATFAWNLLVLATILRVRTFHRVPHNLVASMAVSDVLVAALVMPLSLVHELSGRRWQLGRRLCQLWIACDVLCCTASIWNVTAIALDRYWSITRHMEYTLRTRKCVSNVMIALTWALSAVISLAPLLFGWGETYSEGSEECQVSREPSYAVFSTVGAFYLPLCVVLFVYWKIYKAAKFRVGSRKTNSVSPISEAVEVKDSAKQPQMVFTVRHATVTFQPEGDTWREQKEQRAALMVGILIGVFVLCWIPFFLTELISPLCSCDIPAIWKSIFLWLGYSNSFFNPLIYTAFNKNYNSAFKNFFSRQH
Chain of 5-hydroxytryptamine receptor 7 (Homo sapiens) (P34969 whole entry): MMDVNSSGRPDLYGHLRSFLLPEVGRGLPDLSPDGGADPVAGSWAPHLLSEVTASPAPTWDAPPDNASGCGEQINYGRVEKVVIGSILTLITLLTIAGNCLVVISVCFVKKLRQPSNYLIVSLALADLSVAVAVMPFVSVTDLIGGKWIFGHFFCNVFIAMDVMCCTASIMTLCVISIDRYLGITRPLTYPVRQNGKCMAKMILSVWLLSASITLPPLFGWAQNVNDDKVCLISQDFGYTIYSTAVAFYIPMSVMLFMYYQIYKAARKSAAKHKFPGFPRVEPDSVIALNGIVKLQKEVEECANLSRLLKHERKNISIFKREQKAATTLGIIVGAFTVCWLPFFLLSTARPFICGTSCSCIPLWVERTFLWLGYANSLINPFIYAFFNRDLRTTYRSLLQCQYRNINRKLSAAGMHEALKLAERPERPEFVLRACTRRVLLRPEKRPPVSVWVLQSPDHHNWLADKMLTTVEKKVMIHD
Chain of D(2) dopamine receptor (Homo sapiens) (P14416 whole entry): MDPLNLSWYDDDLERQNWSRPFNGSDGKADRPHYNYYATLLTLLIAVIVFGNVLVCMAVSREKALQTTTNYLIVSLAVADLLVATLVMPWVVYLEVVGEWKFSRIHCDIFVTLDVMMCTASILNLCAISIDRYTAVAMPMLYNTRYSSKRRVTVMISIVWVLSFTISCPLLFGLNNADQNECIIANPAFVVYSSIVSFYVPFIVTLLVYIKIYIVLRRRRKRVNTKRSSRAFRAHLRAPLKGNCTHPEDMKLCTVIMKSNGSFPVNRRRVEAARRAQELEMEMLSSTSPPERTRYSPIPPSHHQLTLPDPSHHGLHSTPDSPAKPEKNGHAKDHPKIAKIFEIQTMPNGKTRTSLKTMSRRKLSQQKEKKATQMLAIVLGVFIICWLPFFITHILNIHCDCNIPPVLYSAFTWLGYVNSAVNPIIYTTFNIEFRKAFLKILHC
Chain of Melatonin receptor type 1A (Homo sapiens) (P48039 whole entry): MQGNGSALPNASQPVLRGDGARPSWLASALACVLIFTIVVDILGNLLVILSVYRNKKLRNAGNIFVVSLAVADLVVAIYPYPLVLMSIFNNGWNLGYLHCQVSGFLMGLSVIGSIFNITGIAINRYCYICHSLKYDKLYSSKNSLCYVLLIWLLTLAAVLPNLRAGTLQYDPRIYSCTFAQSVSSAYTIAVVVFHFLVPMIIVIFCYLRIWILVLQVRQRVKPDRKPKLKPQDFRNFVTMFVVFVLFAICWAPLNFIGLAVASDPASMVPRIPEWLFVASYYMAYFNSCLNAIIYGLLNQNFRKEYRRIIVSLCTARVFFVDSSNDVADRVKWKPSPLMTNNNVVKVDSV

With `COC(=O)N1CCC(CN(C2Cc3cc(C#N)ccc3N(Cc3cncn3C)C2)S(=O)(=O)c2ccccn2)CC1` (stereo unspecified) the inhibition [1] was “inactive”, the Activity [2] was “Non-toxic” and the inhibition [3] was “inactive”. For the same molecule, the AUC [4] was 10.9 µM·h, the inhibition [5] was “inactive” and the EC50 [6] was 15 nM. The Activity [7] was “Non-toxic”, the inhibition [8] was “inactive” and the inhibition [9] was “inactive”. For the same molecule, the inhibition [10] was “inactive”, the Cmax [11] was 4.2 µM and the AUC [12] was 0.533 µM·h. For the same molecule, the inhibition [13] was “inactive”, the Papp A→B [14] was 1.1 ×10⁻⁶ cm/s and the inhibition [15] was “inactive”. The Activity [16] was “Non-toxic”, the inhibition [17] was “inactive” and the inhibition [18] was 64%. The inhibition [19] was “inactive”, the inhibition [20] was 77% and the Activity [21] was “Non-toxic”. The Cmax [22] was 4.5 µM, the Activity [23] was “Non-toxic” and the inhibition [24] was “inactive”. For the same molecule, the inhibition [25] was “inactive”, the Activity [26] was “Non-toxic” and the Activity [27] was “Non-toxic”. For the same molecule, the inhibition [28] was “inactive”, the inhibition [29] was “inactive” and the inhibition [30] was “inactive”. For the same molecule, the Activity [31] was “Non-toxic”.
